Test results as given in ChEMBL document CHEMBL3612027, “Substrate-guided optimization of the syringolins yields potent proteasome inhibitors with activity against leukemia cell lines” (Bioorg Med Chem, 2015).

Experiments:
UO-31 = experiment: Cytotoxicity against human UO31 cells assessed as cell growth at 10 uM after 48 hrs relative to control; type: functional; details: UO-31, 48 h, read-out: Activity
Outline: (§1)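 Submitted to the National Cancer Institute for a single-dose screen at 10 micromolar against 60 cancer cell lines. Growth is expressed relative to negative-control cultures.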

Malme-3M = experiment: Cytotoxicity against human MALME-3M cells assessed as cell growth at 10 uM after 48 hrs relative to control; type: functional; details: read-out: Activity
Outline: (§2)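 Run at the National Cancer Institute as a single-dose screen across its 60-cell-line cancer panel. Compound was tested at 10 micromolar, and growth was expressed as a percentage of negative-control cultures.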

M14 = experiment: Cytotoxicity against human M14 cells assessed as cell growth at 10 uM after 48 hrs relative to control; type: functional; details: M14, 48 h, read-out: Activity; outline: as §2
NCI-H460 = experiment: Cytotoxicity against human NCI-H460 cells assessed as cell growth at 10 uM after 48 hrs relative to control; type: functional; details: NCI-H460, 48 h, read-out: Activity; outline: as §2
T47D = experiment: Cytotoxicity against human T47D cells assessed as cell growth at 10 uM after 48 hrs relative to control; type: functional; details: read-out: Activity; outline: as §1
TK-10 = experiment: Cytotoxicity against human TK10 cells assessed as cell growth at 10 uM after 48 hrs relative to control; type: functional; details: TK-10, 48 h, read-out: Activity; outline: as §1
RPMI-8226 = experiment: Cytotoxicity against human RPMI8226 cells assessed as cell growth at 10 uM after 48 hrs relative to control; type: functional; details: RPMI-8226, 48 h, read-out: Activity; outline: as §2
KM12 = experiment: Cytotoxicity against human KM12 cells assessed as cell growth at 10 uM after 48 hrs relative to control; type: functional; details: KM12, 48 h, read-out: Activity; outline: as §2
SW-620 = experiment: Cytotoxicity against human SW620 cells assessed as cell growth at 10 uM after 48 hrs relative to control; type: functional; details: SW-620, 48 h, read-out: Activity; outline: as §1
786-0 = experiment: Cytotoxicity against human 786-0 cells assessed as cell growth at 10 uM after 48 hrs relative to control; type: functional; details: 786-0, 48 h, read-out: Activity; outline: as §2
A549 = experiment: Cytotoxicity against human A549 cells assessed as cell growth at 10 uM after 48 hrs relative to control; type: functional; details: A549, 48 h, read-out: Activity; outline: as §2
UACC-257 = experiment: Cytotoxicity against human UACC257 cells assessed as cell growth at 10 uM after 48 hrs relative to control; type: functional; details: UACC-257, 48 h, read-out: Activity; outline: as §1
CAKI-1 = experiment: Cytotoxicity against human Caki1 cells assessed as cell growth at 10 uM after 48 hrs relative to control; type: functional; details: CAKI-1, 48 h, read-out: Activity; outline: as §2
SK-MEL-5 = experiment: Cytotoxicity against human SK-MEL-5 cells assessed as cell growth at 10 uM after 48 hrs relative to control; type: functional; details: SK-MEL-5, 48 h, read-out: Activity; outline: as §2
HCT-116 = experiment: Cytotoxicity against human HCT116 cells assessed as cell growth at 10 uM after 48 hrs relative to control; type: functional; details: HCT-116, 48 h, read-out: Activity; outline: as §2
[1] = Cytotoxicity against human Hs578T cells assessed as cell growth at 10 uM after 48 hrs relative to control; type: functional; details: Hs-578T, read-out: Activity; outline: as §2
HCC 2998 = experiment: Cytotoxicity against human HCC2998 cells assessed as cell growth at 10 uM after 48 hrs relative to control; type: functional; details: HCC 2998, 48 h, read-out: Activity; outline: as §2
OVCAR-5 = experiment: Cytotoxicity against human OVCAR5 cells assessed as cell growth at 10 uM after 48 hrs relative to control; type: functional; details: OVCAR-5, 48 h, read-out: Activity; outline: as §2
OVCAR-3 = experiment: Cytotoxicity against human OVCAR3 cells assessed as cell growth at 10 uM after 48 hrs relative to control; type: functional; details: OVCAR-3, 48 h, read-out: Activity; outline: as §2
[2] = target: T1, Proteasome Macropain subunit MB1 (Homo sapiens, UniProt P28074); experiment: Inhibition of human 20S proteasome beta5 subunit using Suc-LLVY-AMC as substrate by fluorescence assay
T1 sequence (P28074 whole entry): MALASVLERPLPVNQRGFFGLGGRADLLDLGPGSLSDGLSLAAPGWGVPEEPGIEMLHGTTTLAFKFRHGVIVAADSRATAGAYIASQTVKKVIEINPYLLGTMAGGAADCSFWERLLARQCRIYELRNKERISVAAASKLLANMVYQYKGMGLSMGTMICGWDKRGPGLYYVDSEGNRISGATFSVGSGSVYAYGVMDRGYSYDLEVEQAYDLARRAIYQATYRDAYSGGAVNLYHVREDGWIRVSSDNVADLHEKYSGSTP

A498 = experiment: Cytotoxicity against human A498 cells assessed as cell growth at 10 uM after 48 hrs relative to control; type: functional; details: A498, 48 h, read-out: Activity; outline: as §2
NCI-H522 = experiment: Cytotoxicity against human NCI-H522 cells assessed as cell growth at 10 uM after 48 hrs relative to control; type: functional; details: NCI-H522, 48 h, read-out: Activity; outline: as §2
MCF7 = experiment: Cytotoxicity against human MCF7 cells assessed as cell growth at 10 uM after 48 hrs relative to control; type: functional; details: MCF7, 48 h, read-out: Activity; outline: as §2
HL-60(TB) = experiment: Cytotoxicity against human HL-60(TB) cells assessed as cell growth at 10 uM after 48 hrs relative to control; type: functional; details: HL-60, 48 h, read-out: Activity
Outline: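 Run at the NCI as a single-dose screen: each compound at 10 micromolar across the 60-cancer-cell-line panel. Growth of each cell line in compound-containing media was expressed relative to negative-control cultures.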

SK-MEL-28 = experiment: Cytotoxicity against human SK-MEL-28 cells assessed as cell growth at 10 uM after 48 hrs relative to control; type: functional; details: SK-MEL-28, 48 h, read-out: Activity; outline: as §2
PC-3 = experiment: Cytotoxicity against human PC3 cells assessed as cell growth at 10 uM after 48 hrs relative to control; type: functional; details: PC-3, 48 h, read-out: Activity; outline: as §2
BT-549 = experiment: Cytotoxicity against human BT549 cells assessed as cell growth at 10 uM after 48 hrs relative to control; type: functional; details: BT-549, 48 h, read-out: Activity; outline: as §2
HOP-62 = experiment: Cytotoxicity against human HOP62 cells assessed as cell growth at 10 uM after 48 hrs relative to control; type: functional; details: HOP-62, 48 h, read-out: Activity; outline: as §2
SK-OV-3 = experiment: Cytotoxicity against human SKOV3 cells assessed as cell growth at 10 uM after 48 hrs relative to control; type: functional; details: SK-OV-3, 48 h, read-out: Activity; outline: as §2
MOLT-4 = experiment: Cytotoxicity against human MOLT4 cells after 48 hrs; type: functional; details: MOLT-4, 48 h
HL-60 = experiment: Cytotoxicity against human HL60 cells after 48 hrs; type: functional; details: HL-60, 48 h
K562 = experiment: Cytotoxicity against human K562 cells after 48 hrs; type: functional; details: K562, 48 h
[3] = Cytotoxicity against human RPMI-8226 cells after 48 hrs; type: functional; details: RPMI-8226, 48 h
SR = experiment: Cytotoxicity against human SR cells after 48 hrs; type: functional
Outline: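 Dose-dependent growth inhibition was assessed at the National Cancer Institute against its cancer cell line panel as a follow-up to the 10 micromolar single-dose screen.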

Row | SMILES | growth at 10 µM (UO-31) [%] | growth at 10 µM (Malme-3M) [%] | growth at 10 µM (M14) [%] | growth at 10 µM (NCI-H460) [%] | growth at 10 µM (T47D) [%] | growth at 10 µM (TK-10) [%] | growth at 10 µM (RPMI-8226) [%] | growth at 10 µM (KM12) [%] | growth at 10 µM (SW-620) [%] | growth at 10 µM (786-0) [%] | growth at 10 µM (A549) [%] | growth at 10 µM (UACC-257) [%] | growth at 10 µM (CAKI-1) [%] | growth at 10 µM (SK-MEL-5) [%] | growth at 10 µM (HCT-116) [%] | growth at 10 µM [1] [%] | growth at 10 µM (HCC 2998) [%] | growth at 10 µM (OVCAR-5) [%] | growth at 10 µM (OVCAR-3) [%] | Ki [2] [nM] | other results
1 | COC(=O)[C@@H](NC(=O)N[C@H](C(=O)N[C@H]1CCCCNC(=O)/C=C/[C@H](Cc2c[nH]c3ccccc23)NC1=O)C(C)C)C(C)C | 94.3 | 47.9 | 86.7 | 45.5 | -9.26 | 94.1 | 19 | 74.5 | 58.3 | 83.9 | 77.5 | 65.4 | 98.8 | 60.6 | 37.4 | 9.21 | 44.2 | 61.1 | -42.9 | 1710 | growth at 10 µM (A498): 37.9%; growth at 10 µM (NCI-H522): -17.8%; growth at 10 µM (MCF7): 48.5%; growth at 10 µM (HL-60(TB)): 17.6%; growth at 10 µM (SK-MEL-28): 41.9%; growth at 10 µM (PC-3): 76.3%; growth at 10 µM (BT-549): 8.05%; growth at 10 µM (HOP-62): 95%; growth at 10 µM (SK-OV-3): 15.4%
2 | COC(=O)[C@@H](NC(=O)N[C@@H](Cc1ccccc1)C(=O)N[C@H]1CCCCNC(=O)/C=C/[C@H](Cc2c[nH]c3ccccc23)NC1=O)C(C)C | 84 | 94 | 101 | 99.1 | 34.4 | 101 | 21.2 | 94.6 | 87.7 | 99.7 | 95.5 | 87.1 | 106 | 63.9 | 76.4 | 58.2 | 91.8 | 113 | 15.7 | 385 | GI50 (MOLT-4): 599 nM; GI50 (HL-60): 1290 nM; GI50 (K562): 2940 nM; growth at 10 µM (A498): 78.2%; growth at 10 µM (NCI-H522): -0.14%; growth at 10 µM (MCF7): 40.3%; growth at 10 µM (HL-60(TB)): 55.3%; GI50 [3]: 343 nM; GI50 (SR): 453 nM; growth at 10 µM (SK-MEL-28): 62.7%; growth at 10 µM (PC-3): 103%; growth at 10 µM (BT-549): 26.6%; growth at 10 µM (HOP-62): 113%; growth at 10 µM (SK-OV-3): 95.4%
